Reference: ChEMBL document CHEMBL3351848, “Novel insights into structure and function of factor XIIIa-inhibitor tridegin” (J Med Chem, 2014)
Calls of active or inactive are those of the source. No cut-off for these calls is given here. Residues, ends and D or L forms follow the SMILES beside them.

Experiments:
[1] = biological target: T1, Coagulation factor XIII A chain (Homo sapiens) (UniProt P00488); assay: Inhibition of recombinant F13a (unknown origin) using H-Tyr-Glu(pNA)-Val-Lys-Val-Ile-Gly-NH2 as substrate by chromogenic assay
T1 sequence (whole entry): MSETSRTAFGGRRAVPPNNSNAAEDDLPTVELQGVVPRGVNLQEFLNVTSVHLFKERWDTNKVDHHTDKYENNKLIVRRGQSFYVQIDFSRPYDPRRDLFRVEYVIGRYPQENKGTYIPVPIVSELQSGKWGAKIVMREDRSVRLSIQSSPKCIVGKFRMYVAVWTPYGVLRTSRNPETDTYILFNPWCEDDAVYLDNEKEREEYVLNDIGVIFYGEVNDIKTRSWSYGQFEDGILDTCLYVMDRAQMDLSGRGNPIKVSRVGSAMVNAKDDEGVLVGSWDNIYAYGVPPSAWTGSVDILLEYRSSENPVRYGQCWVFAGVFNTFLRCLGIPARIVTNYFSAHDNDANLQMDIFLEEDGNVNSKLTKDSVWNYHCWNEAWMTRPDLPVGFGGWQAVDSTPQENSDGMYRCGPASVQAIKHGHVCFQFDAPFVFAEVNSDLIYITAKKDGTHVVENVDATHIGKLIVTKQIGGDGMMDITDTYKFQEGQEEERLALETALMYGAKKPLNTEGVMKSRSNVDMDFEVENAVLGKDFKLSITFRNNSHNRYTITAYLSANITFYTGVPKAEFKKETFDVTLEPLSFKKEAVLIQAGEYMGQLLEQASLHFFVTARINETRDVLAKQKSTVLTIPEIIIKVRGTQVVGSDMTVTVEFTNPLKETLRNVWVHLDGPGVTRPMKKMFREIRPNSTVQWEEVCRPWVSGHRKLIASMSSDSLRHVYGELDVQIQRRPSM

[2] = biological target: T1, Coagulation factor XIII A chain (Homo sapiens); assay: Binding affinity to nonactivated recombinant F13A subunit (unknown origin) by microscale thermophoresis method
In short: (§1)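 Carboxyfluorescein-labeled peptide (2 μM solution, before mixing) in 50 mM Tris-HCl pH 7.5, 0.9% w/v NaCl, with Tween-20 to 0.1% final. Mixed with an equal volume of protein (FXIIIa, FXIII-A or FXIII-B) in the same buffer, 15 concentrations spanning 3.1 μM to 0.1 nM. After 20 min incubation, the mixture was loaded into glass capillaries and thermophoresis read three times per capillary.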

[3] = biological target: T2, Protein-glutamine gamma-glutamyltransferase (Homo sapiens) (UniProt P21980); assay: Inhibition of human TGase-2 using fluorogenic FRET substrate at 10 uM
T2 sequence (whole entry): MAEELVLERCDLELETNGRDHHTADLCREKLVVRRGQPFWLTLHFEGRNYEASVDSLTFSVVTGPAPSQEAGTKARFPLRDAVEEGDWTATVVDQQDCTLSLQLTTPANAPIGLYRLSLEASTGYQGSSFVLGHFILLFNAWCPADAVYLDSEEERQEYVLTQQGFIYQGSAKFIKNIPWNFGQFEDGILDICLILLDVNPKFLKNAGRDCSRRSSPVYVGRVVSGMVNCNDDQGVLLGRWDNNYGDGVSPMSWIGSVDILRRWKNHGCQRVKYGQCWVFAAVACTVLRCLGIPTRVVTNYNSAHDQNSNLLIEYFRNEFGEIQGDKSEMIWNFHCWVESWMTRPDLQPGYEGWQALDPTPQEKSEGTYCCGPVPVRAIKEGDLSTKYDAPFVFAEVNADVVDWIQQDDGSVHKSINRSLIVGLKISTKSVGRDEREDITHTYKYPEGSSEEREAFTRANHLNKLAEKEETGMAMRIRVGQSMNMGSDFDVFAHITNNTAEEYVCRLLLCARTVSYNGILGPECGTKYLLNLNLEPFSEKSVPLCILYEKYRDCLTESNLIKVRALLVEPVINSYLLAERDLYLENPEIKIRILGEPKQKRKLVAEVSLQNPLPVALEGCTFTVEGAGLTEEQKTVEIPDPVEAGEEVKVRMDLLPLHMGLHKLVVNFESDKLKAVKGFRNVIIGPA

[4] = biological target: T3, Coagulation factor XIII B chain (Homo sapiens) (UniProt P05160); assay: Binding affinity to nonactivated recombinant F13B subunit (unknown origin) by microscale thermophoresis method; in short: as §1
T3 sequence (whole entry): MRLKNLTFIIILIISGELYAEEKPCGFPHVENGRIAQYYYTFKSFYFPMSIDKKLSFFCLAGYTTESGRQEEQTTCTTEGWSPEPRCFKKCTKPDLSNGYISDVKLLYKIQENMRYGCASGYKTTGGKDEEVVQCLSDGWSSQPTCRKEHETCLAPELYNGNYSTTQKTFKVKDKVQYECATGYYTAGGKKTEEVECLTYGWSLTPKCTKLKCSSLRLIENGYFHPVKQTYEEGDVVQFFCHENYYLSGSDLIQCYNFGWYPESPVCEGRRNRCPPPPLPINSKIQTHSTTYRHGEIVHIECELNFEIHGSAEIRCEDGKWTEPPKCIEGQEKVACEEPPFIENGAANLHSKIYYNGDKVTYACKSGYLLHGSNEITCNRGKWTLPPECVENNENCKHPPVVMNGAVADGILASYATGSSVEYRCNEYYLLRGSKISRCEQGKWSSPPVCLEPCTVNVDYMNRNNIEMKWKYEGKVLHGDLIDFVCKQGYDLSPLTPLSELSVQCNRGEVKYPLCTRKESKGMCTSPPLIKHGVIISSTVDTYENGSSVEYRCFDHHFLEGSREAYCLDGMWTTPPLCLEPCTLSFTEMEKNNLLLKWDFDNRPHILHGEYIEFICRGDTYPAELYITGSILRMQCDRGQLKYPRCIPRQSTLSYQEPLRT

inhibition [1]: inactive | Activity [2]: inactive | inhibition [3]: < 10% | Activity [4]: inactive
SMILES: CC[C@H](C)[C@H](NC(=O)CNC(=O)[C@H](CCC(N)=O)NC(=O)[C@H](Cc1cnc[nH]1)NC(=O)[C@H](Cc1c[nH]c2ccccc12)NC(=O)[C@H](CCC(=O)O)NC(=O)[C@H](CCCCN)NC(=O)[C@H](CS)NC(=O)[C@@H]1CCCN1C(=O)[C@H](CC(C)C)NC(=O)[C@H](CC(C)C)NC(=O)[C@@H](N)CCCCN)C(=O)N1CCC[C@H]1C(=O)N[C@@H](CC(N)=O)C(=O)N1CCC[C@H]1C(=O)N[C@@H](CCCNC(=N)N)C(=O)N[C@@H](CS)C(=O)N[C@@H](Cc1c[nH]c2ccccc12)C(=O)N[C@@H](CS)C(=O)NCC(=O)N[C@@H](C)C(=O)N[C@@H](CC(=O)O)C(=O)N[C@@H](CC(C)C)C(=O)N[C@@H](CCC(=O)O)C(=O)N[C@@H](CS)C(=O)N[C@@H](C)C(=O)N[C@@H](CCC(N)=O)C(=O)N[C@@H](CC(=O)O)C(=O)N[C@@H](CCC(N)=O)C(=O)N[C@@H](Cc1ccc(O)cc1)C(=O)N[C@@H](CS)C(=O)N[C@@H](C)C(=O)N[C@@H](Cc1ccccc1)C(=O)N[C@H](C(=O)N1CCC[C@H]1C(=O)N[C@@H](CCC(N)=O)C(=O)N[C@@H](CS)C(=O)O)[C@@H](C)CC (H-KLLPCKEWHQGIPNPRCWCGADLECAQDQYCAFIPQC-OH)
